These results are taken from ChEMBL document CHEMBL1152488, “Synthesis and evaluation of pyrido[1,2-a]pyrimidines as inhibitors of nitric oxide synthases” (Eur J Med Chem, 2009).

The nature of series [1]: Dissociation constant, pKa of the compound. The series is classed as physicochemical. The procedure, abridged: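 UV spectrophotometric titration. Compound dissolved in 10% aqueous methanol, then mixed 1:1 with NaOH (0.002–6 M) and 1 M HCl to a final 150 µM. Absorbance read at 312 nm across the pH series.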
For series [2], the target named is T1, Nitric oxide synthase, inducible (Mus musculus) (UniProt P29477).
T1 sequence (whole entry): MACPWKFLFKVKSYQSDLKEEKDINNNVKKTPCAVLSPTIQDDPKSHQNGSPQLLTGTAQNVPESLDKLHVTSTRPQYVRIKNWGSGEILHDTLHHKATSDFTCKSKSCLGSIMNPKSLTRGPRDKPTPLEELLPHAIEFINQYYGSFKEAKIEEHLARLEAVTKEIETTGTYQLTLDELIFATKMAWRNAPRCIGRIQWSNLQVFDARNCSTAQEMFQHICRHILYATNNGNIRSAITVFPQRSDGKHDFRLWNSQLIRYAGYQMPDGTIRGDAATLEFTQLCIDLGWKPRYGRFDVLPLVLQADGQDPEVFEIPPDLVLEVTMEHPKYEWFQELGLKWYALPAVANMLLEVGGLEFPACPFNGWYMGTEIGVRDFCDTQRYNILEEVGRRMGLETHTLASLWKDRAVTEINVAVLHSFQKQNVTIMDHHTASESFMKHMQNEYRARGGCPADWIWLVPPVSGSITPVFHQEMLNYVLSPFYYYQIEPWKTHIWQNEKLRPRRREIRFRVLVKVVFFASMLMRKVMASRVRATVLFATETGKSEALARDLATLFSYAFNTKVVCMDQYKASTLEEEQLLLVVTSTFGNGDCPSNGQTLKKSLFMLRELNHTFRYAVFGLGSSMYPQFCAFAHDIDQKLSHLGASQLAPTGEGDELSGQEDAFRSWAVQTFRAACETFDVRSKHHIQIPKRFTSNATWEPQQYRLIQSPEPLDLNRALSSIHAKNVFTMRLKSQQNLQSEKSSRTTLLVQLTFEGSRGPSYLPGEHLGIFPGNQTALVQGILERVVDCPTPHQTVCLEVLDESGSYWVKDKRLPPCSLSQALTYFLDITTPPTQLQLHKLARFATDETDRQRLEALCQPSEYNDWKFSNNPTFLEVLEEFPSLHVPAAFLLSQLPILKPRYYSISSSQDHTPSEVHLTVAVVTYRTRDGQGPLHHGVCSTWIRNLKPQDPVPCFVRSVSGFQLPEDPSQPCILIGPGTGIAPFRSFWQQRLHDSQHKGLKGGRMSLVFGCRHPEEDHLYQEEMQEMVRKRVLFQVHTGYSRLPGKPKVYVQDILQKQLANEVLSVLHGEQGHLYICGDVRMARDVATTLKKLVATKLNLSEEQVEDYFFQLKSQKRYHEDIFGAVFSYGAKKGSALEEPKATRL
Description: Inhibition of mouse iNOS expressed in insect Sf9 cells at 1 mM preincubated for 15 mins followed by compound dilution.

The source made the active and inactive calls. The calls are words filed in the database; no cut-off is given here.

A word on the pKa: it is the pH at which an ionisable group is half protonated. A low value points to a stronger acid or weaker base. In series [1], `O=C(c1ccc(Br)cc1)C1CN=C2C=CC=CN2C1` (configuration not stated) came in with a pKa of 12.4. `CC1=CC2=NCC(C(=O)c3ccc(-c4ccc(Br)cc4)cc3)CN2C=C1.[O-][Cl+3]([O-])([O-])O` (configuration not stated): the outcome in series [2] was inactive.
